# Assay outcomes from PubChem BioAssay.
# Only a selection was taken, and hits are over-represented in it overall.
# S1P4 agonist – S1P4 receptor agonists, primary screen, cell-based; S1P4-expressing cell line, agonist reporter assay; activation, % at 4.98 µM; hit rate 0.35% among 220,000; in the data active = activation above about 11%;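 also: 0% = DMSO vehicle and 100% = reference agonist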
# Lmaj promast – Leishmania major promastigote growth inhibition, primary screen; hit rate 9% among 200,000; AID 1063, 2008; Leishmania major promastigotes, resazurin fluorescence viability; inhibition, % at 10 µM; in the data active = inhibition above about 50%;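 also: promastigotes grown with compound for 44 hours at 28 °C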
# S1P4 antag – S1P4 receptor antagonists, primary screen, cell-based | Sphingosine 1-phosphate receptor 4 (Homo sapiens), O95977 | S1P4-expressing cells, antagonist mode, reporter read-out | inhibition, % at 4.98 µM | hit rate 0.26% among 220,000 | AID 1510, 2009; in the data active = inhibition above about 29%;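 also: 0% = wells stimulated with agonist and 100% = vehicle wells without agonist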
# MDM2 E3 inh – MDM2-luciferase reporter signal enhancers, primary screen, MDM2 E3 ligase inhibitor project, cell-based, luminescence, 1536-well | E3 ubiquitin-protein ligase Mdm2 (Homo sapiens), Q00987 | cell-based MDM2 ubiquitination luciferase reporter, 2 h; 0 = plate control, 100 = twice control, blank-subtracted | signal enhancement, % at 5 µM | hit rate 0.11% among 210,000 | AID 1230, 2008;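 active = signal enhancement of 30% or more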;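 also: luminescence tracks abundance of the self-degrading MDM2-luciferase fusion protein; higher signal means inhibition of MDM2 E3 ligase activity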
# Target sequence (Q00987 whole entry, looked up, the tested form may be a part): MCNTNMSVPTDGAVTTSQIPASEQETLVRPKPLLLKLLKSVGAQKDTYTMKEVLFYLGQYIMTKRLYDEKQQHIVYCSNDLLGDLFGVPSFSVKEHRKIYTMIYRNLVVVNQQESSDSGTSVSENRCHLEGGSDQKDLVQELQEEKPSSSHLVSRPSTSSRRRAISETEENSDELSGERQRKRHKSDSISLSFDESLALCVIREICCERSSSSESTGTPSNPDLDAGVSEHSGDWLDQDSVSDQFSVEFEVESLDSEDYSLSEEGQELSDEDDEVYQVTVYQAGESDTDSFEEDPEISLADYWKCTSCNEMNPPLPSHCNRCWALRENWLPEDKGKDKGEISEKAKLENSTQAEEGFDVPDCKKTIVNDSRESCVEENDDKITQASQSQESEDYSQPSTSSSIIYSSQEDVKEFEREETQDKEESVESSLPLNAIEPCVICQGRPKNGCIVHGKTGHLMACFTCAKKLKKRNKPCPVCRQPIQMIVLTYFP
#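 System: stable MDM2–luciferase fusion reporter cells / Input: 2000 cells seeded into each well / Schedule: 4 h settle plus 2 h compound, 37 °C / Compound: single-point 5 µM / Buffer or medium: cells held in DMEM / Benchmarks: control and blank well means / Evaluation: percent signal gain over controls, blank-subtracted / Measured by: luciferase luminescence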
# S1P3 antag – S1P3 receptor antagonists, primary screen, cell-based | AID 485, 2006 | hit rate 0.27% among 170,000 | inhibition, % at 4.98 µM | CHO S1P3 NFAT-BLA reporter, FRET fluorescence, antagonist mode;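 active = inhibition above the plate cutoff, the mean inhibition of test wells on that plate plus 3 SD, cut at about 28% in these data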;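 also: cells challenged with S1P at its EC80 of 0.8 µM; blue over green emission ratio from cleaved BLA substrate after 4 h stimulation; 0% = S1P-stimulated wells and 100% = unstimulated DMSO-only wells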
# The depositor's hits bear a star; . = no result given.
SMILES,S1P4 agonist,Lmaj promast,S1P4 antag,MDM2 E3 inh,S1P3 antag
COc1ccc(OC)c(Nc2nc(-c3sc(NC(=O)CC(C)C)nc3C)cs2)c1,-1,81*,-38,-17,.
CCOC(=O)C(C)(C)NS(=O)(=O)c1ccc(Cl)c([N+](=O)[O-])c1,-3,6,26,-12,-20
CCCn1c(C2CC(=O)N(c3ccc(C)cc3)C2)nc2ccccc21 (stereo unspecified),1,3,-8,-8,.
COc1ccccc1N1CCN(Cc2ccc(OC)c(OC)c2OC)CC1,0,3,1,-8,-14
CC(C)(C)C1CCC(=NNC(=O)C(=O)NCc2ccco2)CC1 (stereo unspecified),0,-1,-10,-22,3
C(=C\c1ccccc1)/CSc1nnc(-c2cnccn2)n1Cc1ccco1,1,100*,-8,-15,-20
COc1cc(NC(=O)c2cc3c(Cl)nc4ccccc4c3s2)cc(OC)c1OC,4,57*,-23,-9,-6
Cc1ccc(NC(=O)CN(C)C(=O)c2cc3ccccc3o2)cc1,1,-9,-9,-23,8
COc1cccc(CN2CCC(N(CCc3ccccc3)Cc3ccccc3)CC2)c1OC,-1,99*,2,10,-6
COc1cccc(/C=N/Nc2nc(Nc3ccc([N+](=O)[O-])cc3)nc(N3CCCC3)n2)c1O,1,100*,-11,-22,-19
CS(=O)(=O)N(CC(=O)N1CCN(c2ccccc2)CC1)c1ccc(Cl)c(C(F)(F)F)c1,1,89*,-6,-11,.
COc1ccccc1N(C)S(=O)(=O)c1ccc(C(=O)NC(C)(C)C)cc1,0,2,-13,-14,.
COCC(C)n1c(C)cc(C(=O)CSc2nc3ccccc3c(=O)[nH]2)c1C (stereo unspecified),-1,-8,-10,-7,14
O=C(NCc1cccc(F)c1)c1ccc(N2C(=O)Cn3c(cc4sccc43)C2=O)cc1,0,61*,-13,0,5
CN(C)CCNC(=O)/C(=C/c1ccc(-c2cccc([N+](=O)[O-])c2)o1)NC(=O)c1ccccc1,0,46,-8,-11,1
Cc1cc(C)cc(-n2c(SCC(=O)Nc3cccc(S(=O)(=O)NC4=NCCCCC4)c3)nc3ccccc3c2=O)c1,0,-3,-7,-14,-12
CCCc1ccc(-c2cc(C(=O)N/N=C/c3ccc([N+](=O)[O-])o3)c3ccccc3n2)cc1,0,100*,5,-25,.
Cc1ccc(Cn2c(=N)n(CC(=O)c3ccccc3)c3ccccc32)cc1,1,100*,-18,2,-7
O=C(CN1C2=NCCCN2c2ccccc21)c1cccs1,0,-10,5,-18,20
CCC(=O)OCc1c(C(F)(F)F)nn(C)c1Sc1ccc(F)cc1,11*,-3,-2,-15,.
N#CC1(c2ccccc2)CCC(=O)N1c1ccccc1 (stereo unspecified),1,.,4,-8,-4
O=C1C(Nc2ccccc2)=C(NS(=O)(=O)c2ccccc2)C(=O)c2ccccc21,2,0,-20,.,11
O=C(Nc1ccc(N2CCOCC2)cc1)c1ccc(S(=O)(=O)NCc2ccco2)cc1,1,.,2,-4,-11
CCCCc1c(C)c(C#N)c2nc3ccccc3n2c1Cl,1,100*,-3,-2,-6
O=C1C2C3C=CC(C4CC34)C2C(=O)N1/N=C/c1ccc(-c2ccc(Cl)cc2[N+](=O)[O-])o1 (stereo unspecified),3,59*,-7,.,.
SMILES,S1P4 agonist,Lmaj promast,S1P4 antag,MDM2 E3 inh,S1P3 antag
C=C(C)c1cccc(C(C)(C)NC(=O)NCc2ccc(OC)c(OC)c2)c1,1,-3,-13,-6,.
O=C(Nc1ccccc1)c1ccccc1OCc1cccc([N+](=O)[O-])c1,1,55*,-5,4,-5
CC(=O)c1ccc(OCCn2cnc3ccccc32)cc1,0,51*,-6,-10,2
CCOC(=O)CN1C(=O)S/C(=C/c2ccc(O)c([N+](=O)[O-])c2)C1=O,0,52*,-4,-1,-12
O=C(O)c1cccc(Oc2ccc([N+](=O)[O-])cc2)c1,0,59*,-8,-8,-2
COC(=O)c1ccc2c(=O)n(-c3ccccc3F)c(=S)[nH]c2c1,0,-6,-25,-18,-8
COc1cccc(NC(=O)CNC(=O)c2ccccc2)c1,-1,-1,4,3,1
COC(C[C@@H](O)[C@H](C)[C@@H](O)COCc1ccccc1)OC,.,.,.,1,.
Cc1ccc(-n2cc(C(C)(C)C)[nH]c2=S)cc1,-2,2,-16,13,-43
COc1cc(/C=N/Nc2nc(N3CCCC3)nc(N3CCCC3)n2)ccc1OCc1ccccc1F,2,.,-19,-4,-12
CN(CCCNC(=O)Cn1cccc1C(=O)c1ccccc1)C1CCCCC1,1,-1,-11,-19,7
COc1ccccc1NC(=S)N(CCN1CCOCC1)Cc1ccccc1F,0,6,3,-4,-5
CC(=O)c1cc(CN2CCN(CCc3ccccc3)C(CCO)C2)cs1 (stereo unspecified),2,77*,-10,2,2
O=C(CCc1nc2ccccc2c(=O)[nH]1)OCc1ccc(-c2ccccc2)cc1,-1,93*,-9,3,-6
CCCCNC(=S)Nc1ccc(-c2nc3ccc(C)cc3s2)cc1,-1,4,-1,.,7
Cc1cccc(-c2nnc(SCC(=O)N3c4ccccc4CCc4ccccc43)n2C)c1,-1,91*,-13,2,-11
Cn1c(=O)c(C(=O)CN2CCN(S(=O)(=O)c3ccccc3)CC2)c(N)n(Cc2ccccc2)c1=O,-2,71*,2,-5,-6
CCC(C)NC(=S)NNC(=O)c1ccc(C(C)(C)C)cc1 (stereo unspecified),-2,-2,-21,-1,.
CCOC(=O)C1CCN(C(=O)c2sc3nc(-c4ccccc4)cn3c2C)CC1,1,-3,-2,3,-2
COc1ccc(Nc2nnc(SCc3cc([N+](=O)[O-])cc4c3OCOC4)s2)cc1,-4,-2,-1,-21,.
COc1ccc(CCNC(=O)c2ccncc2)cc1OC,1,-2,-17,-13,-66
Cc1c(NC(=O)C(C)OC(=O)c2ccc([N+](=O)[O-])s2)c(=O)n(-c2ccccc2)n1C (stereo unspecified),8,77*,-7,-20,-14
Cc1cc2n(n1)C(c1ccc3c(c1)OCO3)Nc1c(C)cccc1-2 (stereo unspecified),-3,99*,-5,-9,-4
CCOc1ccccc1NC(=S)N(CCCN1CCOCC1)Cc1cn(C)c2ccccc12,1,65*,-15,10,1
O=S1(=O)CCN(C(CCO)c2cccc(C(F)(F)F)c2)CC1 (stereo unspecified),1,-5,-2,-19,-15
COc1ccc(/C(N)=N/OC(=O)C2CCC(=O)N2S(=O)(=O)c2ccc(C)cc2)cc1OC (stereo unspecified),0,-6,5,-6,4
